Experimental data from ChEMBL document CHEMBL3616436, “Synthesis, cytotoxicity and antimicrobial activity of thiourea derivatives incorporating 3-(trifluoromethyl)phenyl moiety” (Eur J Med Chem, 2015).
≈ marks a conversion by molar mass, not a printed value. Calls of active or inactive are those of the source. The calls are words filed in the database; no cut-off is given here.

Experiments:
Staphylococcus aureus = assay: Antimicrobial activity against hospital methicillin-resistant Staphylococcus aureus 81/05 after 18 hrs by twofold serial microdilution method; format: functional; conditions: 81/05, 18 h
Method in brief: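 Twofold serial microdilution in Mueller-Hinton broth. Compound stock was made in DMSO and diluted in sterile water. Tested range was 0.125–512 µg/mL. Final inoculum was 10^5 CFU/mL. Plates were incubated 18 h at 35 °C. MIC is the lowest concentration preventing visible growth.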

[1] = test system: Staphylococcus epidermidis; assay: Ratio of ciprofloxacin MIC to compound MIC for hospital methicillin-resistant Staphylococcus epidermidis 151/04 after 18 hrs by twofold serial microdilution method; format: functional
Method in brief: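 Ratio of MICs for ciprofloxacin and test agent, each from twofold serial broth microdilution in Mueller-Hinton broth following CLSI guidelines. DMSO stock was diluted in sterile water to 0.125–512 µg/mL, with a final inoculum of 10^5 CFU/mL.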

[2] = biological target: T1, DNA topoisomerase 4 (Staphylococcus epidermidis) (UniProt Q5HPI6+Q5HPI5); assay: Inhibition of decatenation activity of DNA topoisomerase 4 in Staphylococcus epidermidis ATCC 12228 using kDNA as substrate at 32 ug/ml after 1 hr using ethidium bromide staining by agarose gel electrophoresis; format: protein assay
T1 sequence (Q5HPI5 whole entry, looked up): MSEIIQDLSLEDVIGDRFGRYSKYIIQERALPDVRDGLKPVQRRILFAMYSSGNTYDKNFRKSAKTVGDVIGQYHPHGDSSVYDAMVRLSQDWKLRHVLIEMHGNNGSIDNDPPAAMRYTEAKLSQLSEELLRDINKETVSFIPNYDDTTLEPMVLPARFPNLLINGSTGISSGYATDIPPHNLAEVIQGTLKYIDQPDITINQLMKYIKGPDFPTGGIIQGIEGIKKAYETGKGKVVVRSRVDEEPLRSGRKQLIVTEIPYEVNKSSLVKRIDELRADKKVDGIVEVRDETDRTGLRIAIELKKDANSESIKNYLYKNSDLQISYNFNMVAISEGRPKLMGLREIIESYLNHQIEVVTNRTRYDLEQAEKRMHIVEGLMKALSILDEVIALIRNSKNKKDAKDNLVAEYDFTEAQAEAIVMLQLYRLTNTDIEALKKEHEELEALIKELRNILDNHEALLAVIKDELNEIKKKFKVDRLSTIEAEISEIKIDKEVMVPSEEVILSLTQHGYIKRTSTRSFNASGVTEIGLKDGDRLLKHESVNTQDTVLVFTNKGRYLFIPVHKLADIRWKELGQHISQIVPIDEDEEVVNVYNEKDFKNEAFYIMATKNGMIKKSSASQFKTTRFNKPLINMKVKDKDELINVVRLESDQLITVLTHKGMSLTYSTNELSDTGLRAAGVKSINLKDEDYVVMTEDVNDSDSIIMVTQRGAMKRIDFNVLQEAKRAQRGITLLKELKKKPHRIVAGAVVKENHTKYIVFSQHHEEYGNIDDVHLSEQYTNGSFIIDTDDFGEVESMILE
T1 sequence (Q5HPI6 whole entry, looked up): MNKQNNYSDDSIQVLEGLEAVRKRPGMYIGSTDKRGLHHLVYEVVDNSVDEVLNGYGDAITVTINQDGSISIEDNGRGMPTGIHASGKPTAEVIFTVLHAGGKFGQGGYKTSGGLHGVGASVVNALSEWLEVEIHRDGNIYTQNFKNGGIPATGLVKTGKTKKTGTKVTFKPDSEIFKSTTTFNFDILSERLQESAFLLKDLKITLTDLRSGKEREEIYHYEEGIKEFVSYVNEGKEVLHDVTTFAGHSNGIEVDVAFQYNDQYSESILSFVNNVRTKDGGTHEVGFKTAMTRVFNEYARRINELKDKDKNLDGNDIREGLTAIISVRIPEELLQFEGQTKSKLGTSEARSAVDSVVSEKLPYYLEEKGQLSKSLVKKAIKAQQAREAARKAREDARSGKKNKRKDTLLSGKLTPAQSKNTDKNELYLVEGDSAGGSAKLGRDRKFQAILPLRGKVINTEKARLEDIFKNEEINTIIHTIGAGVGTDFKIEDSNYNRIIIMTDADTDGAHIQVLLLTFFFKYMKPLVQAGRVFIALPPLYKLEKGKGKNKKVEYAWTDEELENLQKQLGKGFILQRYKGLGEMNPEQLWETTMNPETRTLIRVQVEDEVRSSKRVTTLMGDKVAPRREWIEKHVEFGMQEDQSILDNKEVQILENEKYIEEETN

[3] = biological target: T2, Topoisomerase IV (Staphylococcus aureus) (UniProt P0C1U9+P0C1S7); assay: Inhibition of decatenation activity of DNA topoisomerase 4 in Staphylococcus aureus NCTC 4163 using kDNA as substrate at 32 ug/ml […] using ethidium bromide staining by agarose gel electrophoresis; format: protein-complex assay
[4] = biological target: T2, Topoisomerase IV (Staphylococcus aureus); assay: Inhibition of decatenation activity of DNA topoisomerase 4 in hospital methicillin-resistant Staphylococcus aureus 54/05 using kDNA as substrate at 32 ug/ml after 1 hr using ethidium bromide staining by agarose gel electrophoresis; format: protein-complex assay
[5] = biological target: T2, Topoisomerase IV (Staphylococcus aureus); assay: Inhibition of decatenation activity of DNA topoisomerase 4 in Staphylococcus aureus ATCC 25923 using kDNA as substrate at 32 ug/ml after 1 hr using ethidium bromide staining by agarose gel electrophoresis; format: protein-complex assay
Method in brief: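 Kit-supplied S. aureus topoisomerase IV, 1 U, with 200 ng kDNA in the supplied assay buffer. Reactions ran 30 min at 37 °C with compound at 1, 4 or 32 µg/ml. They were stopped with STEB and extracted with chloroform/isoamyl alcohol (24:1). Products were run on 1% agarose in TAE for 1 h at 120 V and visualised with ethidium bromide under UV. Controls were no-enzyme, no-compound and ±DMSO.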

[6] = test system: Staphylococcus epidermidis; assay: Inhibition of biofilm formation in Staphylococcus epidermidis 23/04 after 24 hrs using MTT staining by spectrophotometer analysis; format: functional, organism-based; conditions: 23/04, 24 h
[7] = biological target: T2, Topoisomerase IV (Staphylococcus aureus); assay: Inhibition of decatenation activity of DNA topoisomerase 4 in hospital methicillin-resistant Staphylococcus aureus 54/05 using kDNA as substrate at 1 to 4 ug/ml after 1 hr using ethidium bromide staining by agarose gel electrophoresis; format: protein-complex assay
[8] = biological target: T2, Topoisomerase IV (Staphylococcus aureus); assay: Inhibition of decatenation activity of DNA topoisomerase 4 in Staphylococcus aureus ATCC 6538 using kDNA as substrate at 32 ug/ml […] using ethidium bromide staining by agarose gel electrophoresis; format: protein-complex assay
[9] = test system: Staphylococcus epidermidis; assay: Inhibition of biofilm formation in Staphylococcus epidermidis 23/04 at 4 ug/ml after 24 hrs using MTT staining by spectrophotometer analysis; format: functional; conditions: 23/04, 24 h
[10] = biological target: T2, Topoisomerase IV (Staphylococcus aureus); assay: Inhibition of decatenation activity of DNA topoisomerase 4 in Staphylococcus aureus NCTC 4163 using kDNA as substrate at 1 to 4 ug/ml […] using ethidium bromide staining by agarose gel electrophoresis; format: protein-complex assay
[11] = biological target: T1, DNA topoisomerase 4 (Staphylococcus epidermidis); assay: Inhibition of decatenation activity of DNA topoisomerase 4 in hospital methicillin-resistant Staphylococcus epidermidis 151/04 using kDNA as substrate at 1 to 4 ug/ml after 1 hr using ethidium bromide staining by agarose gel electrophoresis; format: protein assay
[12] = biological target: T2, Topoisomerase IV (Staphylococcus aureus); assay: Inhibition of decatenation activity of DNA topoisomerase 4 in Staphylococcus aureus ATCC 29213 using kDNA as substrate at 32 ug/ml […] using ethidium bromide staining by agarose gel electrophoresis; format: protein-complex assay
[13] = test system: Staphylococcus epidermidis; assay: Inhibition of biofilm formation in Staphylococcus epidermidis 31/04 at 4 ug/ml after 24 hrs using MTT staining by spectrophotometer analysis; format: functional; conditions: 31/04, 24 h
Method in brief: (§1)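 Methicillin-resistant hospital isolates or ATCC strains of S. epidermidis were grown overnight in tryptone soy broth with 0.5% glucose. Inoculum of 10^7 CFU/mL was mixed 1:1 with compound in TSB-glucose and incubated 24 h at 37 °C. Non-adherent cells were washed off with PBS, and wells were stained with MTT (0.5% in PBS) for 2 h at 37 °C. Stain was solubilized in DMSO/glycine buffer and read at A554. Inhibition is relative to drug-free control; quadruplicates.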

[14] = biological target: T2, Topoisomerase IV (Staphylococcus aureus); assay: Inhibition of decatenation activity of DNA topoisomerase 4 in Staphylococcus aureus ATCC 6538 using kDNA as substrate at 1 to 4 ug/ml […] using ethidium bromide staining by agarose gel electrophoresis; format: protein-complex assay
[15] = biological target: T1, DNA topoisomerase 4 (Staphylococcus epidermidis); assay: Inhibition of decatenation activity of DNA topoisomerase 4 in hospital methicillin-resistant Staphylococcus epidermidis 62/04 using kDNA as substrate at 1 to 4 ug/ml after 1 hr using ethidium bromide staining by agarose gel electrophoresis; format: protein assay
[16] = test system: Staphylococcus epidermidis; assay: Inhibition of biofilm formation in Staphylococcus epidermidis ATCC 35984 at 4 ug/ml after 24 hrs using MTT staining by spectrophotometer analysis; format: functional; conditions: ATCC 35984, 24 h; method in brief: as §1
[17] = biological target: T1, DNA topoisomerase 4 (Staphylococcus epidermidis); assay: Inhibition of decatenation activity of DNA topoisomerase 4 in hospital methicillin-resistant Staphylococcus epidermidis 62/04 using kDNA as substrate at 32 ug/ml after 1 hr using ethidium bromide staining by agarose gel electrophoresis; format: protein assay
[18] = test system: Staphylococcus epidermidis; assay: Inhibition of biofilm formation in Staphylococcus epidermidis 62/04 at 4 ug/ml after 24 hrs using MTT staining by spectrophotometer analysis; format: functional; conditions: 62/04, 24 h; method in brief: as §1
[19] = biological target: T1, DNA topoisomerase 4 (Staphylococcus epidermidis); conditions: 16/04, at 1 to 4 µg/mL
[20] = biological target: T1, DNA topoisomerase 4 (Staphylococcus epidermidis); assay: Inhibition of decatenation activity of DNA topoisomerase 4 in hospital methicillin-resistant Staphylococcus epidermidis 63/04 using kDNA as substrate at 32 ug/ml after 1 hr using ethidium bromide staining by agarose gel electrophoresis; format: protein assay
[21] = biological target: T1, DNA topoisomerase 4 (Staphylococcus epidermidis); assay: Inhibition of decatenation activity of DNA topoisomerase 4 in hospital methicillin-resistant Staphylococcus epidermidis 151/04 using kDNA as substrate at 32 ug/ml after 1 hr using ethidium bromide staining by agarose gel electrophoresis; format: protein assay
[22] = biological target: T1, DNA topoisomerase 4 (Staphylococcus epidermidis); assay: Inhibition of decatenation activity of DNA topoisomerase 4 in hospital methicillin-resistant Staphylococcus epidermidis 23/04 using kDNA as substrate at 32 ug/ml after 1 hr using ethidium bromide staining by agarose gel electrophoresis; format: protein assay
CCRF-CEM = assay: Cytotoxicity against human CCRF-CEM cells after 96 hrs by MTT assay; format: functional
Method in brief: (§2)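 Leukaemia/lymphoma lines seeded at 1×10^5 cells/ml in RPMI-1640 with 10% FCS and penicillin/streptomycin; incubated with serial dilutions at 37°C, 5% CO2; viability by MTT after 96 h; value is concentration reducing proliferation by 50%, with untreated controls undergoing at least three rounds of multiplication.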

WIL2-NS = assay: Cytotoxicity against human WIL2-NS cells after 96 hrs by MTT assay; format: functional; method in brief: as §2

| SMILES | MIC (Staphylococcus aureus) [µg/mL] | Ratio [1] | inhibition [2] | inhibition [3] | inhibition [4] | inhibition [5] | IC50 [6] [µg/mL] | inhibition [7] | inhibition [8] | inhibition at 4 µg/mL [9] [%] | inhibition [10] | inhibition [11] | inhibition [12] | inhibition at 4 µg/mL [13] [%] | inhibition [14] | inhibition [15] | inhibition at 4 µg/mL [16] [%] | inhibition [17] | CC50 (CCRF-CEM) [µM] | CC50 (WIL2-NS) [µM] | other results |
| --- | --- | --- | --- | --- | --- | --- | --- | --- | --- | --- | --- | --- | --- | --- | --- | --- | --- | --- | --- | --- | --- |
| FC(F)(F)c1cccc(NC(S)=NCc2ccccc2)c1 | 8 (≈ 25.8 µM) | 128 | – | – | – | – | – | – | – | – | – | – | – | – | – | – | – | – | – | – | – |
| O=C(O)c1cn(C2CC2)c2cc(N3CCNCC3)c(F)cc2c1=O [CIPROFLOXACIN] | 8 (≈ 24.1 µM) | – | Active | Active | Active | Active | 42.8 (≈ 129 µM) | Active | Active | 5.71 | Active | Active | Active | 18.7 | Active | Active | 45.4 | Active | – | – | inhibition at 4 µg/mL [18]: 59.9%; inhibition [19]: Active; inhibition [20]: Active; inhibition [21]: Active; inhibition [22]: Active |
| FC(F)(F)c1cccc(NC(S)=Nc2ccc(Cl)c(Cl)c2)c1 | 1 (≈ 2.74 µM) | 128 | – | – | – | – | – | – | – | – | – | – | – | – | – | – | – | – | 8 | 8 | – |
| Fc1cccc(NC(=S)Nc2cccc(C(F)(F)F)c2)c1 | 8 (≈ 25.5 µM) | 128 | – | – | – | – | – | – | – | – | – | – | – | – | – | – | – | – | – | – | – |
| FC(F)(F)c1cccc(NC(=S)Nc2ccc(Cl)cc2)c1 | 16 (≈ 48.4 µM) | 128 | – | – | – | – | – | – | – | – | – | – | – | – | – | – | – | – | 12 | 13 | – |
| FC(F)(F)c1cccc(NC(=S)Nc2cccc(Br)c2)c1 | 1 (≈ 2.67 µM) | 128 | Active | Active | Active | Active | 3.13 (≈ 8.34 µM) | Active | Active | 71.6 | Active | Active | Active | 70.1 | Active | Active | 46.8 | Active | 9.3 | 9.9 | inhibition at 4 µg/mL [18]: 84.8%; inhibition [19]: Active; inhibition [20]: Active; inhibition [21]: Active; inhibition [22]: Active |
| FC(F)(F)c1cccc(NC(=S)NCCc2ccccc2)c1 | 16 (≈ 49.3 µM) | 128 | – | – | – | – | – | – | – | – | – | – | – | – | – | – | – | – | – | – | – |
| Fc1ccc(NC(=S)Nc2cccc(C(F)(F)F)c2)cc1Cl | 0.25 (≈ 0.717 µM) | 128 | Active | Active | Active | Active | 2.01 (≈ 5.76 µM) | Active | Active | 77.9 | Active | Active | Active | 77.1 | Active | Active | 84 | Active | 7 | 9 | inhibition at 4 µg/mL [18]: 89.7%; inhibition [19]: Active; inhibition [20]: Active; inhibition [21]: Active; inhibition [22]: Active |
